STAT3 blocker = STAT3 signaling inhibition. U3A cells, IL-6 STAT3-luciferase reporter, luminescence; host cell line lacks STAT1. inhibition, % at 5.5 µM. actives 0.89% (n = 190,000);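 active = inhibition above the mean inhibition across all screened compounds plus 3 SD, cut at about 44% in these data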
APP 5'UTR act = activates APP 5'UTR luciferase reporter. SH-SY5Y APP 5'UTR luciferase reporter, luminescence; zero percent = DMSO vehicle wells. activation, % at 2 µM. actives 1% (n = 190,000). AID 1276;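 active = activation above a set limit, based on mean plus 3 SD of controls, cut at about 140% in these data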
STAT3 act = STAT3 signaling activation. U3A cells, IL-6 STAT3-luciferase reporter, luminescence; 100% = signal with IL-6 EC80 alone. activation (% of control), % at 5.6 µM. actives 0.91% (n = 190,000). AID 871;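 active = activation above the screen-wide mean of compound activation plus 3 SD, cut at about 130% in these data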
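Material: STAT3-luciferase reporter U3A cells. Controls: IL-6-treated wells, 100% activation. Read-out: % activation versus median of IL-6-stimulated wells. Probe or stimulus: IL-6 stimulus at 33 ng/mL final. Timing: compound 1 h, then IL-6 6 h at 37 °C. Signal: reporter luminescence signal.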
STAT1 activator = increases IFN-gamma driven STAT1 reporter signal; AID 932; NIH 3T3 STAT1-luciferase reporter, luminescence; 100% = IFN-gamma alone, no compound; actives 2.6% (n = 200,000); activation (% of control), % at 5.5 µM;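 active = activation above the screen-wide mean activation plus 3 SD, cut at about 130% in these data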
NF-kB expr up = raises NF-kB expression in human neuronal cells. actives 1.6% (n = 190,000). fold change at 12.5 µM. AID 1239. NF-kB reporter expression; active compounds read high; in the data active = fold change above about 3.3
STAT1 inh = reduces IFN-gamma driven STAT1 reporter signal; NIH 3T3 STAT1-luciferase reporter, luminescence; inhibition, % at 5.5 µM; actives 0.35% (n = 200,000); AID 920;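 active = inhibition above a set limit, the mean inhibition across all tested compounds plus 3 SD, cut at about 34% in these data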
Hits are given with their value; n = inactive; x = not tested or not shown. Hits are enriched below; roughly 4.9% of the tested compounds scored in any of these assays.

SMILES | STAT3 blocker | APP 5'UTR act | STAT3 act | STAT1 activator | NF-kB expr up | STAT1 inh
CCCCN1C=CC(=C2N=c3cccc([N+](=O)[O-])c3=N2)C=C1 | n | n | n | n | n | n
COc1ccc(CNC(=O)CN(c2ccccc2)S(=O)(=O)c2ccccc2[N+](=O)[O-])cc1 | n | n | n | n | n | n
COc1ccc(Cl)cc1NC(=O)c1nc2nc(C)cc(C(F)F)n2n1 | n | x | n | n | n | n
CN(C)S(=O)(=O)c1ccc2nc(NC(=O)c3cccnc3)sc2c1 | n | n | n | n | n | n
N#C/C(=C/c1cn[nH]c1-c1ccc(Br)cc1)C(=O)O | n | n | n | n | n | n
Cc1cc(N2CCCCC2)n2ncc(-c3ccccc3)c2n1 | 48 | 217 | n | n | n | n
Fc1ccc(COc2cccc3cccnc23)cc1 | n | n | n | 129.0 | n | n
Cc1ccc(N2CC(O)(c3cccs3)[N+]3=C2CCCC3)cc1 (configuration not stated) | n | n | n | n | n | n
C#CCn1c(=NC(=O)c2cc(-c3cccs3)nc3ccccc23)sc2cc(S(N)(=O)=O)ccc21 | n | n | n | n | n | n
CCN=c1scc(-c2ccco2)n1/N=C/c1ccc(OC)c(O)c1 | n | 182 | n | n | 4 | n
CCOC(=O)C1(CCCc2ccccc2)CCN(C(=O)[C@@H]2C[C@@H](C)NC(=S)N2)CC1 | n | n | n | n | n | n
CCC(Oc1ccccc1)C(=O)Nc1ccc(-c2nnc(-c3ccco3)o2)cc1 (configuration not stated) | n | n | n | 133 | n | n
COc1ccc(/C=N/N=C(\N)c2nonc2N)cc1OC | n | n | n | 141 | n | n
CCn1cnc2cc(NCc3nc4ccccc4n3C)ccc21 | n | 146 | n | n | 5.5 | n
CC(=O)Nc1cccc(C(=O)N/N=C/c2ccc(C)o2)c1 | n | n | n | n | n | n
CCc1nnc(NC(=O)C2COc3ccccc3O2)s1 (configuration not stated) | n | n | n | n | n | n
O=C(Nc1ccc(C(=O)N2CCOCC2)cc1)c1cccs1 | n | n | n | n | n | n
CC(C)c1ccc(Nc2ncccc2C(=O)O)cc1 | n | 140 | n | 143 | n | n
Clc1ccc(Nc2ncnc3c2cnn3-c2ccccc2)cc1 | n | n | n | n | n | n
CNC(=O)Nc1ccc(Cl)cc1 | n | n | n | n | n | n
CCCNC(=O)NC(=O)COC(=O)c1ccc(OC)c(S(=O)(=O)N2CCCc3ccccc32)c1 | n | n | n | n | n | n
Cc1ccc(C(=O)Cn2cnc3ccccc3c2=O)cc1 | n | n | n | 133 | n | n
COc1ccc(N/N=C(/C#N)S(=O)(=O)C(C)(C)C)cc1 | n | n | n | n | n | n
COC(=O)c1cccc(NC(=S)NCCC2=CCCCC2)c1 | 53 | n | n | n | n | n
CCCn1c(NC(=O)c2ccc(Br)cc2)nc2ccccc21 | n | n | 134 | n | n | n
SMILES | STAT3 blocker | APP 5'UTR act | STAT3 act | STAT1 activator | NF-kB expr up | STAT1 inh
O=C(CCS(=O)(=O)c1ccccc1)Nc1cccc(-c2nc3ccccc3s2)c1 | n | n | n | n | 3.7 | n
O=C(NC(NNc1ccc([N+](=O)[O-])cc1)(C(F)(F)F)C(F)(F)F)c1ccccc1Cl | n | n | n | n | n | n
CCCc1ccccc1OCCNC(=O)c1cc(=O)n(C)c(=O)n1C | n | n | n | n | n | n
CC/C(O)=C1\C(=O)CC(c2ccccc2)CC1=NC(C)C (configuration not stated) | n | n | n | n | n | n
Cc1cc(N2CCOCC2)ccc1/C=C1\NC(=O)N(Cc2ccccc2)C1=O | n | n | n | n | n | n
O=C(NCCCN1CCOCC1)C(=O)NCc1ccco1 | n | n | n | n | n | n
Cc1ccccc1C(=O)Oc1cccc(Nc2ncnc3ccccc23)c1 | 66.8 | n | n | n | x | n
Fc1cccc2sc(Nc3nnc(-c4ccco4)o3)nc12 | n | n | n | 132 | n | n
CNc1nc(-c2ccc3c(c2)CCN3C(=O)CC(C)(C)C)c(C)s1 | n | n | n | n | n | n
Cc1ccc(NC(=O)c2ccccc2)s1 | n | 160 | n | n | 6.6 | n
Nc1nc(-c2ccccc2)c(N=Nc2cccnc2)s1 | n | n | n | n | n | n
O=C(Cn1cnc2ccccc2c1=O)c1ccc(Br)cc1 | n | n | n | 144 | n | n
CCCCCn1cnc2sc(CC)cc2c1=O | n | n | n | 144 | n | n
CN(c1ccccc1)S(=O)(=O)c1cccc(NC(=O)CSc2ncc(C(F)(F)F)cc2Cl)c1 | n | n | n | n | n | n
O=C(Nc1nc2cc3c(cc2s1)OCO3)C1=COCCO1 | 86 | n | n | n | n | 49
COC(=O)c1sccc1NC(=O)c1c(C)noc1C | n | n | n | n | n | n
CCc1cc2c(=O)n(-c3ccc(C)cc3)cnc2s1 | n | n | n | 138.7 | 4.24 | n
O=C(NNC(=O)C1CC2CCC1C2)c1sc2ccccc2c1Cl (configuration not stated) | n | n | n | 129.7 | n | n
CCCCOc1ccc(OC(=O)c2cccnc2)cc1 | n | n | n | n | n | n
O=C(NCc1cccnc1)C1COc2ccccc2O1 (configuration not stated) | n | n | n | n | n | n
COc1ccc2sc(NC(=O)c3ccco3)nc2c1 | 84 | n | n | n | n | 38
O=C(COc1ncnc2ccccc12)c1ccc2c(c1)OCCO2 | n | 170.7 | n | 142.0 | 3.79 | n
c1cncc(CNc2ncnc3sccc23)c1 | n | n | n | n | n | n
CC(=O)Nc1cccc(NC(=O)c2oc3ccccc3c2C)c1 | n | n | n | 142 | n | n
CC[C@H](C)/C=C(C)/C=C/C1=CC2=CC(=O)[C@]3(C)OC(=O)[C@@H](C(C)=O)[C@@H]3C2=CO1 | x | n | x | n | 3.8 | n
SMILES | STAT3 blocker | APP 5'UTR act | STAT3 act | STAT1 activator | NF-kB expr up | STAT1 inh
c1ccc(C[n+]2cccc3c4ccccc4ccc32)cc1 | 60 | n | n | n | n | n
O=C(Nc1nnc(-c2ccncc2)s1)C1CCCO1 (configuration not stated) | n | n | n | n | n | n
CCC12CN(C(=O)c3ccc(C)cc3)CC(CC)(CN(C(=O)c3ccc(C)cc3)C1)C2=O | n | n | n | n | n | n
O=c1[nH]c(N/N=C\c2ccc(F)cc2)nc2ccccc12 | n | 189 | n | 150 | 4.1 | n
O=C1COc2ccc(C(=O)COC(=O)CNC(=O)C3CCCCC3)cc2N1 | n | n | n | n | n | n
COc1ccc2c(c1)CCc1c(C(=O)NCc3ccco3)noc1-2 | n | n | n | 129 | n | n
O=C(Nc1ccc2c(c1)OCO2)Nc1ccc2c(c1)OCO2 | n | 136 | n | 141 | n | n
COc1ccc(Nc2ncnc3ccccc23)cc1 | n | n | n | 129 | n | n
C/C(=N\NC(=O)CN(c1ccc(Oc2ccccc2)cc1)S(C)(=O)=O)C(C)(C)C | n | n | n | n | n | n

Bioassay records (PubChem)
